Experimental data: PMC11525735 (ACS Omega, 2024)

Tests used:
PD-L1 = settings: various cancer cells; cited from earlier work
A375 xenografts = experiment: In vivo NIF whole-body imaging of tumor-bearing mice; design: species or system BALB/c nu/nu nude mice; settings: A375 xenograft, 1 nM Cy5.5-A11 i.v.
Summary of the method: (§1)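 Five-week-old female nude mice carried right-shoulder subcutaneous xenografts (5×10^6 cells). At 100 mm³, 1 nM Cy5.5-labelled test peptide was given i.v. (n = 3). Whole-body NIR imaging followed at 0.5, 1, 2, 3, 4, 5, 6 and 24 h p.i. with a Cy5.5 filter set, 1 s exposure, f/stop 4 and fixed illumination, in p/s/cm²/sr. Tumour-to-muscle ratio came from ROI mean intensities; mean ± SD.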

H460 xenografts = experiment: as above; design: species or system BALB/c nu/nu nude mice; settings: H460 xenograft, 1 nM Cy5.5-A11 i.v.
Summary of the method: as §1

H460 cells = experiment: In vitro fluorescence imaging of Cy5.5-A11; format: cell-based; settings: 6 h
Summary of the method: (§2)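 Cells (5×10^4; kept in DMEM or RPMI-1640 with 10% FBS) were plated in chamber slides and cultured 24 h. They were then exposed to 10 nM Cy5.5-labelled test peptide at 37 °C for 6 h; blocking wells also received 1 μM unlabelled peptide. After three PBS washes, cells were fixed in 4% paraformaldehyde for 20 min and DAPI-stained. Images were taken by laser confocal microscopy.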

A375 cells = experiment: In vitro fluorescence imaging of Cy5.5-A11; format: cell-based; settings: 6 h
Summary of the method: as §2

A375 tumor-bearing mice = experiment: Ex vivo biodistribution study; format: in vivo, BALB/c nu/nu nude mice; settings: 4 h p.i.
Summary of the method: (§3)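 Five-week-old female nude mice carried subcutaneous right-shoulder xenografts (5×10^6 cells), including xenografts from stable shRNA PD-L1-knockdown lines. At 100 mm³ tumour volume, mice received 1 nM Cy5.5-labelled test peptide i.v., with or without 1 μM unlabelled peptide (n = 3). Mice were killed at 4 h p.i. Tumour, brain, heart, lung, liver, stomach, intestine, spleen, kidney and muscle were imaged ex vivo through a Cy5.5 filter set. Average fluorescence per specimen was taken by ROI; mean ± SD.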

MDA-MB-231 xenografts = experiment: In vivo NIF whole-body imaging of tumor-bearing mice; design: species or system BALB/c nu/nu nude mice; settings: MDA-MB-231 xenograft, 1 nM Cy5.5-A11 i.v.
Summary of the method: as §1

H460 tumor-bearing mice = experiment: Ex vivo biodistribution study; format: in vivo, BALB/c nu/nu nude mice; settings: 4 h p.i.
Summary of the method: as §3

MDA-MB-231 cells = experiment: In vitro fluorescence imaging of Cy5.5-A11; format: cell-based; settings: 6 h
Summary of the method: as §2

[1] = test system: MDA-MB-231 tumor-bearing mice; experiment: Ex vivo biodistribution study; format: in vivo, BALB/c nu/nu nude mice; settings: 4 h p.i.
Summary of the method: as §3

[2] = 0.5-6 h p.i., ROI analysis, n = 3

Substance: EYVQTVKSSKG [A11]
- action on PD-L1 (PD-L1): binds and degrades PD-L1

Substance: Cy5.5-EYVQTVKSSKG [Cy5.5-A11]
- tumor-to-muscle fluorescence signal ratio (A375 xenografts; [2]): High
- tumor-specific fluorescence signal at 24 h p.i. (A375 xenografts; 24 h p.i.): distinctly visible
- time of peak tumor-specific fluorescence signal (A375 xenografts; n = 3): 2 h p.i.
- tumor-to-muscle fluorescence signal ratio (H460 xenografts; [2]): High
- tumor-specific fluorescence signal at 24 h p.i. (H460 xenografts; 24 h p.i.): distinctly visible
- time of peak tumor-specific fluorescence signal (H460 xenografts; n = 3): 2 h p.i.
- fluorescent signal of cells, blocking with unlabeled A11 (H460 cells; H460, 10 nM Cy5.5-A11 + 1 μM unlabeled A11, 37 °C, confocal microscopy): successfully blocked
- fluorescent signal of cells (H460 cells; H460, 10 nM Cy5.5-A11, 37 °C, laser confocal microscopy, nonblocking): robust fluorescent signal
- fluorescent signal in PD-L1 knockdown versus shNC control cells (H460 cells; H460 stable PD-L1 shRNA knockdown and shNC control, 10 nM Cy5.5-A11, 37 °C, confocal microscopy): seen in shNC control cells but not PD-L1 knockdown cancer cells
- fluorescent signal of cells, blocking with unlabeled A11 (A375 cells; A375, 10 nM Cy5.5-A11 + 1 μM unlabeled A11, 37 °C, confocal microscopy): successfully blocked
- fluorescent signal of cells (A375 cells; A375, 10 nM Cy5.5-A11, 37 °C, laser confocal microscopy, nonblocking): robust fluorescent signal
- fluorescent signal in PD-L1 knockdown versus shNC control cells (A375 cells; A375 stable PD-L1 shRNA knockdown and shNC control, 10 nM Cy5.5-A11, 37 °C, confocal microscopy): seen in shNC control cells but not PD-L1 knockdown cancer cells
- ex vivo uptake in the xenografts with excessive unlabeled A11 (A375 tumor-bearing mice; A375, blocking group, 1 nM Cy5.5-A11 + 1 μM unlabeled A11 i.v.): obviously reduced
- ex vivo uptake of the probe in the xenografts (A375 tumor-bearing mice; A375, nonblocking group, 1 nM Cy5.5-A11 i.v., ex vivo fluorescence, ROI): significant uptake
- organ uptake (biodistribution) (A375 tumor-bearing mice; A375 tumor-bearing mice, three groups (nonblocking, blocking, PD-L1 KD), ex vivo fluorescence, ROI): higher in the liver and kidney than that in other organs
- ex vivo fluorescent signal in xenografts of cancer cells with PD-L1 knockdown (A375 tumor-bearing mice; PD-L1 knockdown A375, 1 nM Cy5.5-A11 i.v.): dramatically decreased
- tumor-to-muscle fluorescence signal ratio (MDA-MB-231 xenografts; [2]): High
- tumor-specific fluorescence signal at 24 h p.i. (MDA-MB-231 xenografts; 24 h p.i.): distinctly visible
- time of peak tumor-specific fluorescence signal (MDA-MB-231 xenografts; n = 3): 2 h p.i.
- ex vivo uptake in the xenografts with excessive unlabeled A11 (H460 tumor-bearing mice; H460, blocking group, 1 nM Cy5.5-A11 + 1 μM unlabeled A11 i.v.): obviously reduced
- ex vivo uptake of the probe in the xenografts (H460 tumor-bearing mice; H460, nonblocking group, 1 nM Cy5.5-A11 i.v., ex vivo fluorescence, ROI): significant uptake
- ex vivo fluorescent signal in xenografts of cancer cells with PD-L1 knockdown (H460 tumor-bearing mice; PD-L1 knockdown H460, 1 nM Cy5.5-A11 i.v.): dramatically decreased
- fluorescent signal of cells, blocking with unlabeled A11 (MDA-MB-231 cells; MDA-MB-231, 10 nM Cy5.5-A11 + 1 μM unlabeled A11, 37 °C, confocal microscopy): successfully blocked
- fluorescent signal of cells (MDA-MB-231 cells; MDA-MB-231, 10 nM Cy5.5-A11, 37 °C, laser confocal microscopy, nonblocking): robust fluorescent signal
- fluorescent signal in PD-L1 knockdown versus shNC control cells (MDA-MB-231 cells; MDA-MB-231 stable PD-L1 shRNA knockdown and shNC control, 10 nM Cy5.5-A11, 37 °C, confocal microscopy): seen in shNC control cells but not PD-L1 knockdown cancer cells
- ex vivo uptake in the xenografts with excessive unlabeled A11 ([1]; MDA-MB-231, blocking group, 1 nM Cy5.5-A11 + 1 μM unlabeled A11 i.v.): obviously reduced
- ex vivo uptake of the probe in the xenografts ([1]; MDA-MB-231, nonblocking group, 1 nM Cy5.5-A11 i.v., ex vivo fluorescence, ROI): significant uptake
- ex vivo fluorescent signal in xenografts of cancer cells with PD-L1 knockdown ([1]; PD-L1 knockdown MDA-MB-231, 1 nM Cy5.5-A11 i.v.): dramatically decreased
